Compound activity: PubChem, Johns Hopkins Ion Channel Center
TRPC4 PAM = allosteric potentiators of mouse TRPC4 channel; Q9QUQ5; HEK293 TRPC4beta/mu-opioid, DAMGO EC20, Fluo-4 Ca2+ flux; stronger effect = higher value; B-score at 10 µM; 310,000 tested, 0.42% active; AID 2227;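 active means B-score of calcium response area above 5 SD of library B-scores, with initial fluorescence ratio within 5 SD of library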;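 further: B-score of integrated fluorescence ratio over time as area under calcium response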
TRPC4 agonist = TRPC4 (mouse) channel activation | Q9QUQ5 | HEK293 TRPC4beta/mu-opioid, Fluo4 calcium fluorescence; stronger effect = higher value | B-score at 10 µM | 310,000 tested, 0.49% active;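 active means B-score above 5 SD of library B-scores, and initial fluorescence ratio not above library mean plus 5 SD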;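 further: positive B-score marks a calcium rise read as TRPC4 activation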
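Material: HEK293 stable line with TRPC4beta plus mu-opioid receptor; technique: Fluo4 calcium-sensitive dye fluorescence, kinetic, 1 Hz baseline; timing: Fluo4 dye loading 45 min at room temperature, 110 s recording; controls: assay buffer as low control, maximal DAMGO as high control; read-out: integrated baseline-normalised fluorescence ratio, converted to per-well B score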
TRPC4 inh = blocks the mouse TRPC4 cation channel; Q9QUQ5; HEK293 TRPC4beta/mu-opioid, DAMGO-evoked Fluo4 calcium flux; stronger effect = lower value; B-score at 10 µM; 300,000 tested, 0.39% active;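 active means B-score over 3 SD under the library average, no early fluorescence shift, positive overall ratio signal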
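material = TRPC4beta/mu-opioid receptor HEK293 cell line | probe or stimulus = sequential submaximal and maximal DAMGO stimulation | compound dosing = one concentration per compound | measured by = Fluo4 Ca2+ flux fluorescence | evaluation = integrated fluorescence ratio relative to baseline, converted to per-well B score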
TRPC6 inh = inhibitors of mouse TRPC6 channel; 310,000 tested, 1.1% active; B-score at 10 µM; Q61143; HEK293-TRPC6, membrane potential dye, ACh-evoked depolarization; stronger effect = lower value;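 active means B-score under library mean minus 3 SD, initial fluorescence not abnormally high, positive integrated signal ratio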;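 further: B-score derived from integrated fluorescence ratio over the kinetic read; more negative B-score means stronger inhibition of depolarization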
Target sequence (Q61143 whole entry, looked up): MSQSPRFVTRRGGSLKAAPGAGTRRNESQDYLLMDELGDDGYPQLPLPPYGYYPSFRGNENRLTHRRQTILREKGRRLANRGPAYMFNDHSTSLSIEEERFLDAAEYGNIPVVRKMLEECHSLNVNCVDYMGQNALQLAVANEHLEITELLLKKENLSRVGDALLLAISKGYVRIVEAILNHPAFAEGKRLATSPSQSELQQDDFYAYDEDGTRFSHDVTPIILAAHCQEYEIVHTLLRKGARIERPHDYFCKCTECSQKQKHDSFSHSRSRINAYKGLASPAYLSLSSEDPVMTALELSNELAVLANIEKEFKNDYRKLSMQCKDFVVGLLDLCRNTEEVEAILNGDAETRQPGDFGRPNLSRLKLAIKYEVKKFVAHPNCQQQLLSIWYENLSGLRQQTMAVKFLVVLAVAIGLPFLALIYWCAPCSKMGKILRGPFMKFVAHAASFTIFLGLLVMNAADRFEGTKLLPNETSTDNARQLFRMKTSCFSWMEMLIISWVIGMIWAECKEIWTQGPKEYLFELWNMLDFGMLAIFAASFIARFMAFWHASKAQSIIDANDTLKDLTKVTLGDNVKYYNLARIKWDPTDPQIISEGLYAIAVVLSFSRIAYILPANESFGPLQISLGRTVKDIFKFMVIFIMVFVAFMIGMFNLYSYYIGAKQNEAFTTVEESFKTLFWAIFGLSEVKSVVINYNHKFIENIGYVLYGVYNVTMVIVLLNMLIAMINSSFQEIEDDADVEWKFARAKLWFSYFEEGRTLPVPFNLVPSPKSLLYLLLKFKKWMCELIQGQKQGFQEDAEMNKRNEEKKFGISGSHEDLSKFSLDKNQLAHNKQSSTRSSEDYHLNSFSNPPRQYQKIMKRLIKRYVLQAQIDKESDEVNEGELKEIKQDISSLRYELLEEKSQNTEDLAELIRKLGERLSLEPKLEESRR
TRPC6 activator = activates the mouse TRPC6 cation channel; Q61143; HEK293-TRPC6 membrane potential dye fluorescence; stronger effect = higher value; B-score at 10 µM; 310,000 tested, 0.13% active; AID 2550;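 active means B-score of the integrated fluorescence ratio above library mean plus 3 SD, and starting fluorescence ratio within library mean plus 5 SD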;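 further: higher score means more depolarization so channel activation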
TRPC4 spec 2 = second selectivity test of TRPC6 inhibitors: effect on mouse TRPC4 | shares compounds with TRPC6 inh | HEK293 TRPC4/MOR, membrane potential dye fluorescence; channel activated by saturating DAMGO dose | inhibition, % at 10 µM | 920 tested, 42% active;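 active means compounds whose fluorescence signal differed from control wells by over 3 SD, either direction, in both duplicate plates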
TRPC4 spec = tests whether TRPC6 inhibitors also affect mouse TRPC4; activity change, negative = inhibition, % at 10 µM; 920 tested, 61% active; shares compounds with TRPC6 inh; HEK293 TRPC4/mu-opioid, membrane potential fluorescence;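 active means rise or fall in signal beyond 3 SD of buffer-only wells in both replicate plates, either sign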;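 further: integrated kinetic ratio of fluorescence range over baseline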
HEK293 MPD ctr 2-1 = second check of TRPC6 inhibitor effects in parental HEK293 cells. parental HEK293 membrane potential dye fluorescence; maximal acetylcholine challenge after compound addition. shares compounds with TRPC6 inh. signal change vs control, % at 10 µM. 920 tested, 31% active;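 active means membrane potential signal moving either way by over 3 SD of the maximum-effect control, in both duplicate plates, meaning non-specific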
HEK293 MPD ctr-1 = counter-screen for TRPC6 inhibitors: effect in parental HEK293 cells | shares compounds with TRPC6 inh | parental HEK293 membrane potential dye fluorescence | membrane potential signal change, % at 10 µM | 920 tested, 60% active;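 active means membrane potential signal shifting up or down by more than 3 SD of buffer-only wells, on both duplicate plates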
HEK293 MPD ctr-2 = counter-screen for TRPC6 modulators: effect in parental HEK293 cells; shares compounds with TRPC6 inh; membrane potential dye fluorescence; membrane potential signal change, % at 10 µM; 2,400 tested, 51% active;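 active means membrane potential signal moves up or down beyond 5 SD from buffer-only wells, on both duplicate plates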
HEK293 MPD ctr 2-2 = second counter-screen for TRPC6 modulators: effect in parental HEK293 cells; shares compounds with TRPC6 inh; membrane potential dye fluorescence; after compound, maximal acetylcholine stimulation; inhibition, % at 10 µM; 2,400 tested, 14% active;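 active means membrane potential signal drops by more than 5 SD from the mean control signal, in both duplicate plates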;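 further: plate controls were acetylcholine ECmax control wells for no effect and buffer only wells for full effect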
TRPC4/MOR mod = tests whether TRPC6 modulators also affect mouse TRPC4; shares compounds with TRPC6 inh; HEK293 TRPC4/mu-opioid, membrane potential fluorescence; percent change from control (negative = decrease, positive = increase), % at 10 µM; 2,400 tested, 69% active; AID 488927;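 active means membrane potential signal moved up or down beyond 5 SD of buffer control wells, in both duplicate plates, actives on both sides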;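 further: plate controls were assay buffer wells for no effect and DAMGO maximal-effect wells for full effect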
TRPC4/MOR inh 2 = mouse TRPC4 off-target activity of TRPC6 modulators, second screen | shares compounds with TRPC6 inh | HEK293 TRPC4/mu-opioid, membrane potential dye fluorescence; stimulated with maximal-effect DAMGO | inhibition, % at 10 µM | 2,400 tested, 55% active;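 active means drop in membrane potential signal beyond 5 SD of the control wells in both duplicate plates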;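 further: TRPC4 counter screen for TRPC6 hits run under conditions tuned for TRPC6 not TRPC4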
TRPC6 block conf = mouse TRPC6 inhibitor confirmation. shares compounds with TRPC6 inh. 3,300 tested, 43% active. HEK293-TRPC6, membrane potential dye, ACh-evoked depolarization. inhibition, % at 10 µM;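 active means fluorescence ratio falls more than 5 SD below the full-stimulation control mean, in both duplicate runs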;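 further: integrated fluorescence ratio of peak minus minimum over baseline after agonist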
TRPC6 act confirm = confirmation of mouse TRPC6 activators | shares compounds with TRPC6 inh | HEK293-TRPC6 membrane potential dye fluorescence, FDSS | activation, % at 10 µM | 2,800 tested, 11% active | AID 488961;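 active means ratio signal rise beyond 5 SD above unstimulated control wells' mean, seen in both duplicate runs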;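 further: plate controls were buffer EC0 wells for no effect and acetylcholine ECmax response for full effect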
* = called active by the depositor; i = inactive; nt = not tested or not shown. Rows were chosen to be rich in hits. Some 2.3% of all compounds tested hit in one or more screens of this group.

SMILES	TRPC4 PAM	TRPC4 agonist	TRPC4 inh	TRPC6 inh	TRPC6 activator	HEK293 MPD ctr-2	HEK293 MPD ctr 2-2	TRPC4/MOR mod	TRPC4/MOR inh 2	TRPC6 block conf	TRPC6 act confirm	others
CC[n+]1c(/C=C/Nc2ccccc2)oc2ccc(OC)cc21	i	i	-7*	-5.54*	i	-74.5%*	i	-24.0%*	i	46.5%*	i
Cc1ccccc1CC(=O)Nc1cccnc1	i	i	i	i	i	nt	nt	nt	nt	nt	nt
COc1ccc(OC)c(/C=N/NC(=O)Cn2ccnc2C)c1	i	i	i	-10.3*	13.8*	i	i	i	i	80.5%*	186.5%*
CCc1c(C(=O)NC(C)C2CCCO2)csc1C (stereo unspecified)	i	i	i	i	i	nt	nt	nt	nt	nt	nt
O=C(NCCc1ccccc1)C1CC(=O)N(C2CCCCC2)C1 (stereo unspecified)	i	i	i	i	i	nt	nt	nt	nt	nt	nt
O=C(CSc1n[nH]c(-c2cccs2)n1)NCc1cccs1	i	i	i	-6.81*	i	nt	nt	nt	nt	i	i	TRPC4 spec 2=i;TRPC4 spec=i;HEK293 MPD ctr 2-1=i;HEK293 MPD ctr-1=i
Cc1ccc(C(C)(O)CS(=O)(=O)Cc2ccccc2)cc1 (stereo unspecified)	i	i	i	i	i	nt	nt	nt	nt	nt	nt
Cc1c(OCC(=O)N(C)C)ccc2c3c(c(=O)oc12)CCCCC3	i	i	i	-10.6*	i	nt	nt	nt	nt	i	i	TRPC4 spec 2=i;TRPC4 spec=i;HEK293 MPD ctr 2-1=i;HEK293 MPD ctr-1=-0.2%*
O=C(CC(c1ccccc1)c1ccccc1O)N1CCCCC1 (stereo unspecified)	i	i	i	-6.35*	i	i	i	i	i	i	nt
O=c1c2c3c(sc2nc(N2CCNCC2)n1-c1cccc(Cl)c1)CCCCC3	i	i	i	-7.18*	i	nt	nt	nt	nt	59.6%*	i	TRPC4 spec 2=60.5%*;TRPC4 spec=i;HEK293 MPD ctr 2-1=i;HEK293 MPD ctr-1=i
O=C1CCC(C(=O)OCC(=O)N2N=C3/C(=C/c4ccccc4)CCCC3C2c2ccccc2)N1 (stereo unspecified)	i	i	i	i	i	nt	nt	nt	nt	nt	nt
CCN1CCN(c2nnc(-c3ccc(C)cc3)c3ccccc23)CC1	i	i	i	i	i	nt	nt	nt	nt	nt	nt
CCCCCN(C(=O)CCC(=O)OCC(=O)N(CC)C1CCCCC1)c1c(N)n(CCCC)c(=O)[nH]c1=O	i	i	i	i	i	nt	nt	nt	nt	nt	nt
COc1cccc(N2CCN(C(=O)C3CCCN(c4ncnc5c4nc4n5CCCCC4)C3)CC2)c1 (stereo unspecified)	i	i	i	i	i	nt	nt	nt	nt	nt	nt
CC1=NN(c2ccccc2)C(=O)/C1=C/C=C/c1ccc(N(C)C)cc1	i	i	i	-11.6*	i	nt	nt	nt	nt	80.9%*	i	TRPC4 spec 2=74.0%*;TRPC4 spec=-14.0%*;HEK293 MPD ctr 2-1=i;HEK293 MPD ctr-1=-140.5%*
CN(C)CCCNc1oc(-c2ccc(Cl)cc2)nc1C#N	i	i	i	i	i	nt	nt	nt	nt	nt	nt
CN1CCN(C2=Nc3c(Cl)cc(Cl)c4cccc2c34)CC1	i	i	i	i	i	nt	nt	nt	nt	nt	nt
N=c1c(C(=O)NC2CCCCC2)cc2c(=O)n3ccccc3nc2n1Cc1ccco1	i	i	i	i	i	nt	nt	nt	nt	nt	nt
Cc1ccc(-c2nn(-c3ccccc3)cc2CO)cc1	i	i	i	i	i	nt	nt	nt	nt	nt	nt
CCN(CC)CCCNc1cc(C(F)(F)F)c(C#N)c2nc3ccccc3n12	i	i	i	-6.53*	i	i	66.0%*	-66.0%*	71.0%*	70.0%*	i
CCN(CC)c1ccc(/C=C2/C(=O)ON=C2C)cc1	i	i	i	i	12.9*	799.0%*	i	59.0%*	i	i	133.0%*
COCCn1c(SCC(=O)Nc2ccc(OC)c(S(N)(=O)=O)c2)nc2ccccc2c1=O	i	i	i	i	i	nt	nt	nt	nt	nt	nt
COCCNC(=O)/C(C#N)=C/c1ccc(N2CCOCC2)o1	i	i	i	i	i	nt	nt	nt	nt	nt	nt
Cc1ccn2c(NC3CCCCC3)c(C)nc2c1	i	i	i	i	i	nt	nt	nt	nt	nt	nt
CCN(CCNCC(O)COc1ccccc1C(C)C)c1cccc(C)c1 (stereo unspecified)	i	i	i	i	i	nt	nt	nt	nt	nt	nt
Cc1nn(-c2ccc([N+](=O)[O-])cc2)c2c1C(c1ccc(OC(F)F)cc1)N1C(=N2)C(=O)Nc2ccccc21 (stereo unspecified)	i	i	i	i	i	nt	nt	nt	nt	nt	nt
COc1ccc(-c2csc(N(CCCN(C)C)C(=O)c3cc(OC)c(OC)c(OC)c3)n2)cc1	i	i	i	-5.68*	i	i	i	i	66.5%*	i	i
N#CC(C#N)=C1c2cc(S(=O)(=O)NCCO)ccc2-c2ccc(S(=O)(=O)NCCO)cc21	i	i	i	-5.22*	i	-138.0%*	i	-30.5%*	i	i	i
CCN(CC)CC#CCC(C)(c1ccccc1)c1ccccc1	i	i	i	-4.98*	i	142.5%*	i	36.5%*	i	i	nt
COc1ccccc1N1CC(O)=C(c2nc3ccccc3c(=O)[nH]2)C1=N	i	i	i	-4.98*	i	i	i	9.0%*	i	i	nt
